High-throughput results deposited in PubChem by Broad Institute.
Hits are enriched below; roughly 1.7% of the tested compounds scored in any of these assays.
Cneo AK release – Cryptococcus neoformans lysis via adenylate kinase release; AID 651654; lysis activity, % at 15 µM; C. neoformans lysis, adenylate kinase release luminescence, 4 h; normalised: neutral wells 0, clomiphene wells 100; hit rate 0.2% among 360,000;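 active = mean lysis activity across replicates of at least 80%, whatever share of replicates individually reach that level; inactive = mean lysis activity below 80%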
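Assay system: log-phase C. neoformans yeast / Quantity: yeast cell density of 5 × 10^6 cells/mL / Medium: fresh YPD growth medium / Compound: single dose / Timing: static 4 h at 37 °C with compound, 1 h detection / Measured by: adenylate kinase release luminescence / Read-out: lysis from increased AK signal / Benchmarks: Clomiphene as positive lysis control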
Ecoli rRNA inh – selective bacterial rRNA inhibition in E. coli; E. coli WT GFP vs humanized-ribosome RFP mutants, fluorescence, 24 h; hits give low values; DMSO median 0, no signal -100; GFP signal change (wild-type ribosome), % (no concentration beside the values); hit rate 1.6% among 350,000; AID 720706;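 active = significant combined selectivity score with lowered wild-type GFP, culture density cut under 30%, mutant RFP and density less affected; inactive = any of these conditions unmet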
CFTR F508del cor – correctors of CFTR F508del function in bronchial epithelial cells; CFBE cells, YFP halide quenching; stimulated with forskolin plus potentiator P3; % fluorescence drop versus neutral controls; activity (quench increase), % at 7.58 µM; hit rate 0.36% among 350,000;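 active = mean added fluorescence quench of at least 8% versus neutral control, with both replicates also reaching 8%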;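 note: cells transiently co-express mutant CFTR-F508del with the halide-sensitive YFP; corrector assay measuring rescue of mutant channel to the surface after 24 h compound exposure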
CaV13 ICDI inh – Primary screen for inhibitors of IQ motif and Ca2+-dependent inactivation inhibitor domain binding in CACNA1D, Förster resonance energy transfer in living cells, …. HEK cells, CFP/YFP FRET ICDI-IQ, plate reader, 10 min; percent FRET-ratio fall versus neutral wells. hit rate 0.098% among 340,000. inhibition, % at 12.3 µM;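 active = mean replicate inhibition of at least 30% and at least 1% of replicates passing that level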;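 note: 0% = median of the neutral control wells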
* hit, by the source's call; i = inactive; ? = inconclusive; nt = no result shown.

SMILES	Cneo AK release	Ecoli rRNA inh	CFTR F508del cor	CaV13 ICDI inh
Cc1onc(-c2c(F)cccc2Cl)c1-c1nnc(-c2ccc(C(F)(F)F)cc2)o1	-1	13	0	-4
COc1ccc(-c2cnc3c(c2)C(=O)N([C@@H](C)CO)C[C@H](C)[C@H](CN(C)S(C)(=O)=O)O3)cc1	-8	7	0	nt
O=C(NC[C@@H]1CC[C@@H]2[C@@H](CN2C(=O)C2CCOCC2)O1)c1cccnc1	nt	nt	-1	nt
Cc1ccc2c(C)c(C(=O)NCCc3ccco3)oc2c1C	-2	-26*	-2	-5
C[C@@H]1CN([C@H](C)CO)C(=O)c2cc(C3=CCCCC3)cnc2O[C@H]1CN(C)C(=O)Cc1cccnc1	104*	-4	0	nt
CC(C)(C)NS(=O)(=O)c1ccc(OCC(=O)NCCC2=CCCCC2)cc1	-2	-1	nt	-3
COc1ccc(S(=O)(=O)Nc2ccc3c(c2)C(=O)N([C@H](C)CO)C[C@@H](C)[C@@H](CN(C)Cc2ccc(C(=O)O)cc2)O3)cc1	-1	-1	-2	nt
CN1/C(=C/C=C(C#N)C#N)C(C)(C)c2ccccc21	1	32	-16	12
COc1ccc2c3c([nH]c2c1)[C@@H](CO)N(C)CC31CN(C(=O)c2cccnc2)C1	nt	1	nt	nt
Cc1cc2c(cc1S(=O)(=O)Nc1ccc(F)cc1)n(C)c(=O)c(=O)n2C	-4	-4	11*	-6
Cc1ccc(N=c2c([N+](=O)[O-])nn(-c3ccccc3)n2O)c(C)c1	-7	-25*	1	-7
COc1cc2ccccc2cc1C(=O)N1CCN(C(C)=O)CC1	2	16	1	-2
CC1Cc2nc(SCC(=O)N3CCOCC3)n(-c3ccccc3)c(=O)c2S1 (stereo not drawn)	-3	-3	8.3*	-6
C[C@@H]1CN([C@@H](C)CO)C(=O)c2cc(NC(=O)C3CC3)ccc2O[C@H]1CN(C)C(=O)Nc1ccc(F)cc1	1	5	0	nt
COc1ccc(NC(=O)Nc2cccc3c2O[C@H](CN(C)S(=O)(=O)c2ccc(OC)cc2)[C@H](C)CN([C@H](C)CO)C3=O)cc1	6	-7	0	nt
C=CCn1c(O)c(C=Nc2ccccc2)sc1=S	8	-22*	0	-6
Cn1cnc(S(=O)(=O)N2C[C@H](O)COC[C@H]3O[C@H](CC(=O)NCc4ccc(F)cc4)CC[C@@H]32)c1	2	4	-1	nt
Cc1ccc(CSCC(=O)Nc2ccc3c(c2)OCO3)cc1	1	-30*	nt	-5
CCS(=O)(=O)N1CC(=O)N2[C@H](C1)[C@H](c1ccc(C#Cc3cccc(F)c3)cc1)[C@@H]2CO	nt	2	nt	nt
O=C(c1ccc(Cl)cc1)N1CCc2c([nH]c3ccccc23)C1C(F)(F)F (stereo not drawn)	1	-21*	1	3
CC(C)CNC(=O)C(=O)Nc1ccc2c(c1)N(S(=O)(=O)c1cccs1)CCC2	nt	-2	0	-7
N#Cc1ccc(-c2csc(NC3=NCCCCC3)n2)cc1	nt	4	-2	-5
Nc1cc(=O)[nH]c(N)n1	-2	-13*	-1	-5
Cc1ccsc1/C=N/NC(=O)c1nnn(-c2nonc2N)c1C(C)C	-3	-18*	-4	-4
COc1ccccc1NC(=O)Cn1cc(C(=O)c2ccco2)c2ccccc21	1	-26*	0	1
SMILES	Cneo AK release	Ecoli rRNA inh	CFTR F508del cor	CaV13 ICDI inh
O=C(Cc1ccccn1)NCC[C@H]1CC[C@@H](NC(=O)Nc2ccc(C(F)(F)F)cc2)[C@@H](CO)O1	4	-2	31*	nt
COc1ccccc1NC(=O)CNC(c1ccccc1)c1ccccc1	-1	-8	0	-3
COCC(=O)N1CC2(CCN(C(=O)c3ccccn3)CC2)c2c(n(C)c3cc(OC)ccc23)[C@H]1CO	nt	1	-1	nt
O=C(Oc1c(-c2ccccc2)c(=O)n2c3c(cccc13)CC2)c1ccc(F)cc1	nt	nt	1	-18
COc1ccccc1Nc1nc(-c2sc(NC(=O)C(C)(C)C)nc2C)cs1	0	5	14*	-10
CCOc1ccccc1N1CCN(C(=O)c2cc3ccccc3cc2OC)CC1	-1	-16	17*	-14
COc1ccc(C(=O)/C=C/c2ccc(O)cc2)cc1	-7	nt	-1	nt
Cc1ccccc1OCC(=O)Nc1ccc2[nH]ncc2c1	0	-21*	4	?
CC(=O)Nc1cccc2c1Cc1cc([N+](=O)[O-])ccc1-2	nt	-19*	1	-6
CCS(=O)(=O)N1CC2(CN(Cc3ccc(OC)cc3)[C@@H](CO)c3c2c2ccc(OC)cc2n3C)C1	nt	-2	-1	nt
C[C@@H]1CN(C)C(=O)c2cc(N(C)C)ccc2O[C@@H]1CN(C)C(=O)OC(C)(C)C	nt	-7	nt	nt
COc1ccc2nc(NC(=O)C34CC5CC(CC(NC(C)=O)(C5)C3)C4)sc2c1	2	-27*	0	-3
Clc1ccc(-n2cc(-c3ccc(Br)cc3)[n+]3c2CCCCC3)cc1	nt	-46*	1	-4
C[C@@H]1CN([C@@H](C)CO)C(=O)c2c(c3ccccc3n2C)-c2ccccc2CO[C@@H]1CN(C)S(=O)(=O)c1ccc(Cl)cc1	100*	2	-1	nt
CCCC#Cc1ccc([C@H]2[C@@H](CO)N3C(=O)CN(C(=O)Nc4ccc(F)cc4)C[C@H]23)cc1	nt	-11	4	nt
COc1ccccc1-c1cn(CC[C@@H]2CC[C@H](NC(=O)C3CCOCC3)[C@H](CO)O2)nn1	-1	3	-1	nt
Cc1nc2c(-c3ccc(F)cc3)c(C)[nH]n2c(=O)c1Cl	2	-23*	-2	-2
CCCC(=O)N1CC2(C1)CN(C(=O)Nc1c(C)noc1C)[C@@H](CO)c1c2c2ccc(OC)cc2n1C	nt	1	2	nt
O=C(Cc1ccc(Br)cc1)Nc1cccc(S(=O)(=O)N2CCOCC2)c1	-4	-30*	2	-2
CC(C)Cc1csc(NC(=O)c2ccc(Br)cc2)c1C(=O)O	1	-26*	-2	-5
Cc1ccc(NC(=O)c2ccc(NCCCN3CCC(C)CC3)c([N+](=O)[O-])c2)cc1F	nt	-25*	-2	-10
C=C1CC[C@@H]2[C@](C)(CO)[C@H](O)CC[C@@]2(C)[C@@H]1/C=C/C1=CCOC1=O	0	-23*	2	-5
O=C(O)c1csc(N/N=C/c2ccc(Br)cc2)n1	nt	-28*	-3	-10
Brc1ccccc1C1Cc2nnccc2CN1 (stereo not drawn)	nt	-36*	-2	-5
Cc1oc(/N=C/c2ccc(F)cc2)c(C#N)c1C	-4	7	-1	82*
Cc1ccc(N(C(=O)Nc2ccccc2)C2=NCCC2)cc1	7	-9	0	-20
CO[C@H]1CN(C)C(=O)c2ccc(NC(=O)C3CC3)cc2OC[C@H](C)N(C)C[C@@H]1C	1	3	0	nt
